Measured values reported in ChEMBL document CHEMBL1795311, “Synthesis, antiproliferative activity, and mechanism of action of a series of 2-{[(2E)-3-phenylprop-2-enoyl]amino}benzamides” (Eur J Med Chem, 2011).
The source made the active and inactive calls. The calls are words filed in the database; no cut-off is given here.

What was measured:
OVCAR-8 = experiment: Growth inhibition of human OVCAR8 cells after 48 hrs by SRB assay; type: functional; details: OVCAR-8, 48 h
Summary of the method: (§1)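 NCI DTP panel cells grown in RPMI 1640 with 5% FBS and 2 mM L-glutamine, preincubated 24 h, then given five concentrations (10-fold or ½-log dilutions from DMSO stock) for 48 h at 37 °C. Cells fixed with TCA, stained with SRB, absorbance read at 515 nm, with time-zero plates as reference.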

MDA-MB-231 = experiment: Growth inhibition of human MDA-MB-231 cells after 48 hrs by SRB assay; type: functional; details: MDA-MB-231, 48 h; summary of the method: as §1
PtK2 [1] = experiment: Inhibition of tubulin polymerization in Potorous tridactylus PtK2 cells assessed as microtubule disruption at 10 uM after 24 hrs by immunofluorescence microscopy; type: cell-based
Summary of the method: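 PtK2 (Potorous tridactylis kidney) cells treated 24 h at 37 °C at 10 μM. Then fixed and stained directly with Cy3-anti-β-tubulin and FITC-anti-β-actin monoclonal antibodies and imaged by epifluorescence microscopy. Combretastatin A-4 (1 μM) and latrunculin A (1 μM) used as references.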

K562 [2] = experiment: Cell cycle distribution in human K562 cells assessed as decrease in accumulation at G0/G1 phase at 1 to 4 uM after 24 hrs by flow cytometry; type: functional, cell-based
Summary of the method: (§2)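 K562 exposed 24 h to 1, 2 or 4 μM. Washed cells resuspended in hypotonic propidium iodide (50 μg/ml in 0.1% sodium citrate plus 0.03% NP-40), incubated 30 min. DNA-content histograms acquired by flow cytometry give the G0–G1, S and G2-M fractions.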

Malme-3M = experiment: Growth inhibition of human MALME-3M cells after 48 hrs by SRB assay; type: functional; summary of the method: as §1
Mus musculus = experiment: Toxicity in non-tumorated mouse at 400 mg/kg; type: organism-based; set-up: dose 400 mg/kg; details: in vivo
Summary of the method: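 Run by the NCI in vivo toxicity assay in non-tumored mice, at a dose of 400 mg/kg.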

TK-10 = experiment: Growth inhibition of human TK10 cells after 48 hrs by SRB assay; type: functional; details: TK-10, 48 h
Summary of the method: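 Run by the NCI Developmental Therapeutics Program: cells in RPMI 1640 with 5% FBS and 2 mM L-glutamine, plated at 5000–40,000 cells/well and grown 24 h before dosing. Drug (DMSO stock) given at five concentrations for 48 h at 37 °C, 5% CO2. Adherent cells fixed with cold TCA, stained with 0.4% SRB and read at 515 nm. GI50, TGI and LC50 taken from the time-zero, control and treated absorbances.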

K562 [3] = experiment: Cell cycle distribution in human K562 cells assessed as blocked at M phase at 1 uM after 24 hrs by ethidium bromide/acridine orange staining (reference value: 1%); type: functional
Summary of the method: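 K562 exposed to 1 μM for 24 h, then stained with ethidium bromide and acridine orange. The percentage of cells arrested in mitosis was scored morphologically; untreated cells served as control.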

Bos taurus [4] = organism: Bos taurus; experiment: Inhibition of purified bovine brain tubulin polymerization by turbidimetry
Summary of the method: (§3)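 Purified bovine brain tubulin. Reaction mixtures preincubated at 30 °C without GTP, chilled on ice, then given 0.4 mM GTP at 0 °C. Temperature jumped to 30 °C and held 20 min while turbidity was followed spectrophotometrically. Maximal rate and extent of assembly compared with a control run in the same experiment. Concentrations tested up to 40 μM.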

IGROV-1 = experiment: Growth inhibition of human IGROV1 cells after 48 hrs by SRB assay; type: functional; details: IGROV-1, 48 h; summary of the method: as §1
EKVX = experiment: Growth inhibition of human EKVX cells after 48 hrs by SRB assay; type: functional; summary of the method: as §1
RXF 393 = experiment: Growth inhibition of human RXF393 cells after 48 hrs by SRB assay; type: functional; details: RXF 393, 48 h; summary of the method: as §1
K562 [5] = experiment: Induction of apoptosis in human K562 cells assessed as induction in morphological alterations at 2 uM after 24 hrs ny phase contrast invertoscope; type: functional, cell-based
Summary of the method: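 Living K562 cells in culture medium, exposed 24 h to 2, 5 or 10 μM or left untreated, then viewed by phase contrast invertoscope at 40× magnification for morphologic alterations.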

K562 [6] = experiment: Cell cycle distribution in human K562 cells assessed as increase in accumulation at G2/M phase at 1 to 4 uM after 24 hrs by flow cytometry; type: functional, cell-based; summary of the method: as §2
PtK2 [7] = experiment: Binding affinity to actin in Potorous tridactylus PtK2 cells at 10 uM; type: cell-based
Summary of the method: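 PtK2 (Potorous tridactylus kidney) cells treated 24 h at 37 °C, then fixed and stained by direct immunofluorescence with Cy3-anti-β-tubulin and FITC-anti-β-actin monoclonals. Microtubule and microfilament networks were examined by epifluorescence microscopy.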

SF-268 = experiment: Growth inhibition of human SF268 cells after 48 hrs by SRB assay; type: functional; details: SF-268, 48 h; summary of the method: as §1
K562 [8] = experiment: Induction of apoptosis in human K562 cells assessed as accumulation of hypodiploid nuclei after 48 hrs by FITC- conjugated annexin-V/propidium iodide based flow cytometry; type: functional, cell-based; details: K562, 48 h
Summary of the method: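 K562 cells treated with various concentrations for 48 h. Apoptosis scored as the percentage of hypodiploid nuclei in the sub-G0–G1 peak after hypotonic propidium iodide staining (50 μg/ml in 0.1% sodium citrate, 0.03% NP-40, 30 min), measured by flow cytometry. Annexin-V-FITC/PI staining, 15 min at 20 °C, also read by flow cytometry. Mean ±SE shown.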

RPMI-8226 = experiment: Growth inhibition of human RPMI8226 cells after 48 hrs by SRB assay; type: functional; details: RPMI-8226, 48 h; summary of the method: as §1
NCI-H226 = experiment: Growth inhibition of human NCI-H226 cells after 48 hrs by SRB assay; type: functional; details: NCI-H226, 48 h; summary of the method: as §1
K562 [9] = experiment: Growth inhibition of human K562 cells after 48 hrs by SRB assay; type: functional; details: K562, 48 h; summary of the method: as §1
Bos taurus [10] = organism: Bos taurus; experiment: Inhibition of purified bovine brain tubulin microtubule assembly up to 40 uM; summary of the method: as §3
NCI/ADR-RES = experiment: Growth inhibition of human NCI/ADR-RES cells after 48 hrs by SRB assay; type: functional; summary of the method: as §1
MDA-MB-435 = experiment: Growth inhibition of human MDA-MB-435 cells after 48 hrs by SRB assay; type: functional; details: MDA-MB-435, 48 h; summary of the method: as §1
MDA-MB-468 = experiment: Growth inhibition of human MDA-MB-468 cells after 48 hrs by SRB assay; type: functional; details: MDA-MB-468, 48 h; summary of the method: as §1

| Compound | GI50 (OVCAR-8) | GI50 (MDA-MB-231) | GI50 (Malme-3M) | GI50 (TK-10) | GI50 (IGROV-1) | GI50 (EKVX) | GI50 (RXF 393) | GI50 (SF-268) | GI50 (RPMI-8226) | GI50 (NCI-H226) | GI50 (K562 [9]) | also measured |
| --- | --- | --- | --- | --- | --- | --- | --- | --- | --- | --- | --- | --- |
| NC(=O)c1cc(I)ccc1NC(=O)/C=C/c1ccccc1 | 1060 nM | 596 nM | 1600 nM | 3150 nM | 917 nM | 734 nM | 3020 nM | 2310 nM | 347 nM | 1090 nM | 920 nM | Activity (PtK2 [1]): Active; Activity (K562 [2]): Active; Activity (Mus musculus): Non-toxic; Activity (K562 [3]): 35%; Activity (Bos taurus [4]): Active; Activity (K562 [5]): Active; Activity (K562 [6]): Active; Activity (PtK2 [7]): Active; AC50 (K562 [8]): 3700 nM; Activity (Bos taurus [10]): inactive |
| NC(=O)c1cc(Cl)ccc1NC(=O)/C=C/c1ccccc1 | 3890 nM | 2480 nM | 2680 nM | 5510 nM | 3290 nM | 2830 nM | 1710 nM | 2900 nM | 2790 nM | 3000 nM | 845 nM | GI50 (NCI/ADR-RES): 2240 nM; GI50 (MDA-MB-435): 492 nM; GI50 (MDA-MB-468): 1170 nM |
